Measured values reported in ChEMBL document CHEMBL1139499, “Nucleotides and pronucleotides of 2,2-bis(hydroxymethyl)methylenecyclopropane analogues of purine nucleosides: synthesis and antiviral activity” (J Med Chem, 2005).

system: HFF; test: Cytotoxic concentration against AD169 strain of human cytomegalovirus infected HFF cells of human (by neutral red uptake); assay type: functional; settings: not given

| Compound | CC50 [µM] |
| --- | --- |
| Nc1nc(O)c2ncn(/C=C3/CC34COP(=O)(O)OC4)c2n1 (stereo unspecified) | > 301 |
| COC(=O)C(C)NP(=O)(OCC1(CO)C/C1=C/n1cnc2c(N)ncnc21)Oc1ccccc1 (stereo unspecified) | 200 |
| Nc1nc2c(ncn2/C=C2/CC2(CO)CO)c(=O)[nH]1 [FILOCICLOVIR] | > 380 |

system: HFF; test: Cytotoxic concentration against towne strain of human cytomegalovirus infected HFF cells of human (visual cytotoxicity); range=100-200; assay type: functional; settings: not given
Method in brief: (§1)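 Human CMV (Towne and AD169 strains) grown in HFF cell culture; antiviral effect read by plaque reduction or by cytopathic effect (CPE) inhibition. Cytotoxicity measured in HFF cells. Single experiments unless specified otherwise.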

| Compound | CC50 [µM] |
| --- | --- |
| Nc1nc2c(ncn2/C=C2/CC2(CO)CO)c(=O)[nH]1 [FILOCICLOVIR] | 200 |

system: Hepatitis B virus; test: Effective concentration required to inhibit hepatitis B virus replication in 2.2.15 cells in DNA hybridization assay; assay type: functional, organism-based; settings: HepG2 2.2.15
Method in brief: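 HBV assayed in 2.2.15 cells by DNA hybridization. CC50 values are those from the EBV/H-1 cytotoxicity determination, run in CEM cells. Single experiments unless specified otherwise.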

| Compound | EC50 [µM] |
| --- | --- |
| Nc1nc(O)c2ncn(/C=C3/CC34COP(=O)(O)OC4)c2n1 (stereo unspecified) | 0.8 |
| COC(=O)C(C)NP(=O)(OCC1(CO)C/C1=C/n1cnc2c(N)ncnc21)Oc1ccccc1 (stereo unspecified) | 12.8 |
| Nc1nc2c(ncn2/C=C2/CC2(CO)CO)c(=O)[nH]1 [FILOCICLOVIR] | > 10 |

system: Daudi; test: Cytotoxic concentration to inhibit replication in daudi cells; assay type: functional; settings: Homo sapiens

| Compound | CC50 [µM] |
| --- | --- |
| Nc1nc(O)c2ncn(/C=C3/CC34COP(=O)(O)OC4)c2n1 (stereo unspecified) | > 150 |
| COC(=O)C(C)NP(=O)(OCC1(CO)C/C1=C/n1cnc2c(N)ncnc21)Oc1ccccc1 (stereo unspecified) | > 102 |
| Nc1nc2c(ncn2/C=C2/CC2(CO)CO)c(=O)[nH]1 [FILOCICLOVIR] | 74 |

system: Human betaherpesvirus 5; test: Effective concentration for antiviral activity against towne strain of human cytomegalovirus in plaque reduction assay; assay type: functional, organism-based; settings: not given; method in brief: as §1

| Compound | EC50 [µM] |
| --- | --- |
| Nc1nc(O)c2ncn(/C=C3/CC34COP(=O)(O)OC4)c2n1 (stereo unspecified) | 20 |
| COC(=O)C(C)NP(=O)(OCC1(CO)C/C1=C/n1cnc2c(N)ncnc21)Oc1ccccc1 (stereo unspecified) | 3 |
| Nc1nc2c(ncn2/C=C2/CC2(CO)CO)c(=O)[nH]1 [FILOCICLOVIR] | 0.33 |

system: Human gammaherpesvirus 4; test: Effective concentration required to inhibit Epstein-barr virus replication in daudi cells in viral capsid immunofluorescence ELISA; assay type: functional, organism-based; settings: human gammaherpesvirus 4, Daudi

| Compound | EC50 [µM] |
| --- | --- |
| Nc1nc(O)c2ncn(/C=C3/CC34COP(=O)(O)OC4)c2n1 (stereo unspecified) | 0.96 |
| COC(=O)C(C)NP(=O)(OCC1(CO)C/C1=C/n1cnc2c(N)ncnc21)Oc1ccccc1 (stereo unspecified) | > 102 |

system: Human alphaherpesvirus 2; test: Effective concentration required to inhibit herpes simplex virus 2 in HFF cells in cytopathic effect (CPE) assay; assay type: functional, organism-based; settings: Human alphaherpesvirus 2, HFF
Method in brief: (§2)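 HSV-1 and HSV-2 assayed in HFF cells by cytopathic effect (CPE) inhibition and by plaque reduction. Cytotoxicity measured in HFF cells. Single experiments unless specified otherwise.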

| Compound | EC50 [µM] |
| --- | --- |
| Nc1nc(O)c2ncn(/C=C3/CC34COP(=O)(O)OC4)c2n1 (stereo unspecified) | 242 |
| COC(=O)C(C)NP(=O)(OCC1(CO)C/C1=C/n1cnc2c(N)ncnc21)Oc1ccccc1 (stereo unspecified) | 22.1 |
| Nc1nc2c(ncn2/C=C2/CC2(CO)CO)c(=O)[nH]1 [FILOCICLOVIR] | > 380 |

system: MEF; test: Cytotoxic concentration against murine cytomegalovirus infected MEF cells; assay type: functional; settings: Mus musculus

| Compound | CC50 [µM] |
| --- | --- |
| Nc1nc(O)c2ncn(/C=C3/CC34COP(=O)(O)OC4)c2n1 (stereo unspecified) | > 301 |
| Nc1nc2c(ncn2/C=C2/CC2(CO)CO)c(=O)[nH]1 [FILOCICLOVIR] | > 380 |

system: Human betaherpesvirus 5; test: Effective concentration for antiviral activity against AD169 strain of human cytomegalovirus in plaque reduction assay; assay type: functional, organism-based; settings: not given; method in brief: as §1

| Compound | EC50 [µM] |
| --- | --- |
| Nc1nc(O)c2ncn(/C=C3/CC34COP(=O)(O)OC4)c2n1 (stereo unspecified) | 6 |
| COC(=O)C(C)NP(=O)(OCC1(CO)C/C1=C/n1cnc2c(N)ncnc21)Oc1ccccc1 (stereo unspecified) | 18.4 |
| Nc1nc2c(ncn2/C=C2/CC2(CO)CO)c(=O)[nH]1 [FILOCICLOVIR] | 0.49 |

system: Human alphaherpesvirus 1; test: Effective concentration required to inhibit herpes simplex virus 1 in BSC-1 cells in ELISA; assay type: functional, organism-based; settings: Human alphaherpesvirus 1, BSC-1
Method in brief: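 HSV-1 assayed in BSC-1 cells with ELISA read-out; cytotoxicity in these assays determined in KB cells. Single experiments unless specified otherwise.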

| Compound | EC50 [µM] |
| --- | --- |
| Nc1nc(O)c2ncn(/C=C3/CC34COP(=O)(O)OC4)c2n1 (stereo unspecified) | 20 |
| COC(=O)C(C)NP(=O)(OCC1(CO)C/C1=C/n1cnc2c(N)ncnc21)Oc1ccccc1 (stereo unspecified) | 55 |
| Nc1nc2c(ncn2/C=C2/CC2(CO)CO)c(=O)[nH]1 [FILOCICLOVIR] | > 100 |

system: not listed separately; test: Effective concentration required to inhibit varicella zoster virus replication in HFF cells; assay type: functional, cell-based; settings: Human alphaherpesvirus 3, HFF
Method in brief: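 VZV assayed in HFF cells by cytopathic effect (CPE) inhibition or by plaque reduction. Single experiments unless specified otherwise.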

| Compound | EC50 [µM] |
| --- | --- |
| Nc1nc(O)c2ncn(/C=C3/CC34COP(=O)(O)OC4)c2n1 (stereo unspecified) | > 301 |
| COC(=O)C(C)NP(=O)(OCC1(CO)C/C1=C/n1cnc2c(N)ncnc21)Oc1ccccc1 (stereo unspecified) | > 41 |
| Nc1nc2c(ncn2/C=C2/CC2(CO)CO)c(=O)[nH]1 [FILOCICLOVIR] | > 380 |

system: Human alphaherpesvirus 1; test: Effective concentration required to inhibit herpes simplex virus 1 in HFF cells in cytopathic effect (CPE) assay; assay type: functional, organism-based; settings: Human alphaherpesvirus 1, HFF; method in brief: as §2

| Compound | EC50 [µM] |
| --- | --- |
| Nc1nc(O)c2ncn(/C=C3/CC34COP(=O)(O)OC4)c2n1 (stereo unspecified) | > 301 |
| COC(=O)C(C)NP(=O)(OCC1(CO)C/C1=C/n1cnc2c(N)ncnc21)Oc1ccccc1 (stereo unspecified) | 21.1 |
| Nc1nc2c(ncn2/C=C2/CC2(CO)CO)c(=O)[nH]1 [FILOCICLOVIR] | > 380 |

system: KB (Homo sapiens); test: Cytotoxic concentration required to inhibit KB cells; settings: not given

| Compound | CC50 [µM] |
| --- | --- |
| Nc1nc(O)c2ncn(/C=C3/CC34COP(=O)(O)OC4)c2n1 (stereo unspecified) | > 100 |
| COC(=O)C(C)NP(=O)(OCC1(CO)C/C1=C/n1cnc2c(N)ncnc21)Oc1ccccc1 (stereo unspecified) | 3.5 |
| Nc1nc2c(ncn2/C=C2/CC2(CO)CO)c(=O)[nH]1 [FILOCICLOVIR] | > 100 |

system: HFF; test: Cytotoxic concentration to inhibit Herpes simplex virus 2 infected HFF cells; assay type: functional; settings: Homo sapiens; method in brief: as §2

| Compound | CC50 [µM] |
| --- | --- |
| COC(=O)C(C)NP(=O)(OCC1(CO)C/C1=C/n1cnc2c(N)ncnc21)Oc1ccccc1 (stereo unspecified) | 200 |

system: HFF; test: Cytotoxic concentration against towne strain of human cytomegalovirus infected HFF cells of human (visual cytotoxicity); assay type: functional; settings: not given; method in brief: as §1

| Compound | CC50 [µM] |
| --- | --- |
| Nc1nc(O)c2ncn(/C=C3/CC34COP(=O)(O)OC4)c2n1 (stereo unspecified) | > 100 |
| COC(=O)C(C)NP(=O)(OCC1(CO)C/C1=C/n1cnc2c(N)ncnc21)Oc1ccccc1 (stereo unspecified) | 32 |

system: Human alphaherpesvirus 2; test: Effective concentration required to inhibit herpes simplex virus 2 in vero cells in plaque reduction assay; assay type: functional, organism-based; settings: Human alphaherpesvirus 2, Vero
Method in brief: (§3)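 HSV-1 and HSV-2 assayed in Vero cells by plaque reduction. Single experiments unless specified otherwise.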

| Compound | EC50 [µM] |
| --- | --- |
| Nc1nc(O)c2ncn(/C=C3/CC34COP(=O)(O)OC4)c2n1 (stereo unspecified) | 22 |
| COC(=O)C(C)NP(=O)(OCC1(CO)C/C1=C/n1cnc2c(N)ncnc21)Oc1ccccc1 (stereo unspecified) | > 40 |
| Nc1nc2c(ncn2/C=C2/CC2(CO)CO)c(=O)[nH]1 [FILOCICLOVIR] | > 50 |

system: HFF; test: Cytotoxic concentration to inhibit Herpes simplex virus 1 infected HFF cells; assay type: functional; settings: Homo sapiens; method in brief: as §2

| Compound | CC50 [µM] |
| --- | --- |
| COC(=O)C(C)NP(=O)(OCC1(CO)C/C1=C/n1cnc2c(N)ncnc21)Oc1ccccc1 (stereo unspecified) | 200 |

system: not listed separately; test: Cytotoxic concentration to inhibit replication in H-1 cells (in CEM cells); assay type: functional; settings: Homo sapiens, CCRF-CEM
Method in brief: (§4)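 EBV assayed in H-1 cells by DNA hybridization. Cytotoxicity determined separately in CEM cells. Single experiments unless specified otherwise.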

| Compound | CC50 [µM] |
| --- | --- |
| Nc1nc(O)c2ncn(/C=C3/CC34COP(=O)(O)OC4)c2n1 (stereo unspecified) | > 100 |
| COC(=O)C(C)NP(=O)(OCC1(CO)C/C1=C/n1cnc2c(N)ncnc21)Oc1ccccc1 (stereo unspecified) | 3.8 |
| Nc1nc2c(ncn2/C=C2/CC2(CO)CO)c(=O)[nH]1 [FILOCICLOVIR] | > 50 |

system: Vero; test: Cytotoxic concentration required to inhibit herpes simplex virus 1 infected vero cells; assay type: functional; settings: Chlorocebus sabaeus

| Compound | CC50 [µM] |
| --- | --- |
| Nc1nc(O)c2ncn(/C=C3/CC34COP(=O)(O)OC4)c2n1 (stereo unspecified) | > 100 |

system: Human gammaherpesvirus 4; test: Effective concentration required to inhibit Epstein-barr virus replication in H-1 cells in DNA hybridization assay; assay type: functional, organism-based; settings: human gammaherpesvirus 4, H-1; method in brief: as §4

| Compound | EC50 [µM] |
| --- | --- |
| Nc1nc(O)c2ncn(/C=C3/CC34COP(=O)(O)OC4)c2n1 (stereo unspecified) | > 20 |
| COC(=O)C(C)NP(=O)(OCC1(CO)C/C1=C/n1cnc2c(N)ncnc21)Oc1ccccc1 (stereo unspecified) | 3 |

system: Human alphaherpesvirus 1; test: Effective concentration required to inhibit herpes simplex virus 1 in vero cells in plaque reduction assay; assay type: functional, organism-based; settings: Human alphaherpesvirus 1, Vero; method in brief: as §3

| Compound | EC50 [µM] |
| --- | --- |
| Nc1nc(O)c2ncn(/C=C3/CC34COP(=O)(O)OC4)c2n1 (stereo unspecified) | 16 |
| COC(=O)C(C)NP(=O)(OCC1(CO)C/C1=C/n1cnc2c(N)ncnc21)Oc1ccccc1 (stereo unspecified) | > 40 |
| Nc1nc2c(ncn2/C=C2/CC2(CO)CO)c(=O)[nH]1 [FILOCICLOVIR] | > 50 |
